Experimental data as given in PubChem BioAssay AID588823 (The Scripps Research Institute Molecular Screening Center, 2011).
Active and inactive are the calls of the source.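 The calls were made as follows: active = at least 50% inhibition of the target enzyme pPAFAH in mouse brain after oral dosing, with fewer than two other serine hydrolases also hit; inactive = weaker pPAFAH inhibition or two or more other hydrolases hit.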

Assays:
Test in all cases: pPAFAH inhibition after oral dosing in mice, late-stage follow-up, in vivo study, fluorescence, gel-based ABPP, mouse (AID 588823)
[1] = test system: Anti-targets; settings: mouse brain membrane proteome, FP-Rh probe
How it was run: (§1)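 Test system: Brain membrane proteome from orally dosed wild-type mice | Amount: 1 mg/mL membrane protein | Times: Brain harvest 4 h post-dose, probe labelling 30 min, 37 °C | Read-out basis: Percent inhibition from band integrated optical density versus vehicle, background-corrected | Compound dosing: 50 mg/kg orally in PEG300 | Signal: SDS-PAGE in-gel fluorescence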

[2] = test system: CES1; settings: mouse brain membrane proteome, stronger effect = higher value, dose or concentration not given here
How it was run: as §1

[3] = test system: pPAFAH; settings: mouse brain membrane proteome, stronger effect = higher value, dose or concentration not given here
How it was run: as §1

In the case of `Cc1cc(N2CCN(C(=O)Oc3ccc(-c4ccccc4)cn3)CC2)c2ccccc2n1`, the outcome [1] is reported as “inactive”, the anti-target count ([1]; number of FP-Rh anti-targets, stronger effect = lower value) is reported as 0 and the inhibition [2] is reported as 90%. The inhibition [3] was 95.5%.
